MEKK2mut PB1 HTS = signal of MEK5 binding to mutant human MEKK2 PB1 domain; bead flow cytometry, Alexa488-MEK5 binding to MEKK2 mutant; percent response, % at 10 µM; 290,000 compounds, 0.35% hits; AID 1530; in the data active = percent response above about 24%, passing the limit was not always enough
MEKK3 PB1 HTS = raises or lowers MEK5 binding to the human MEKK3 PB1 domain; Q99759; bead-based flow cytometry, Alexa488-MEK5 binding to MEKK3; actives lie on both sides; 0 = blocked by unlabeled MEK5, 100 = vehicle; binding response (% of control), % at 10 µM; 290,000 compounds, 1.4% hits; AID 1529;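 active = binding response more than 3 SD above or below the average of its plate-row segment, actives on both sides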;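 also: Alexa488 bead fluorescence after subtracting the streptavidin-only scavenger bead signal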
MEKK2wt PB1 HTS = raises or lowers MEK5 binding to wildtype human MEKK2 PB1 domain | binding response (% of control), % at 10 µM | AID 1531 | 290,000 compounds, 1.1% hits | Q9Y2U5 | bead flow cytometry, Alexa488-MEK5 binding to MEKK2 WT; actives lie on both sides; in the data active = binding response below about 67% or above about 130%
ABCG2 inh = human ABCG2 inhibition, ABCB1 as counter-screen | Q9UNQ0 | IgMXP3 cells, JC-1 efflux, flow cytometry | inhibition, % at 6.6 µM | 190,000 compounds, 0.1% hits;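 active = inhibition above 80%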;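 also: 0% = DMSO and 100% = nicardipine control wells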
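Times: 10 min at 25 °C | Test system: Two drug-resistant human cell lines, ABCG2 and ABCB1 | Quantity: 3 million cells/mL final, two lines in 1:1 ratio | Signal: Flow cytometry, 530 nm JC-1 signal | Dosing: Compound at 6.6 µM | Controls: Nicardipine and DMSO wells | Reagent: JC-1 as fluorescent efflux pump substrate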
ABCB1 block = blocks JC-1 efflux by human ABCB1 transporter; CCRF-Adr cells, flow cytometry; AID 1326; inhibition, % at 6.6 µM; 190,000 compounds, 0.067% hits; in the data active = inhibition above about 40%;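 also: 0% = vehicle and 100% = reference inhibitor; higher value means more JC-1 retained so stronger ABCB1 efflux block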
WT yeast gro inh = growth inhibition of WT yeast, mitochondrial fusion screen; inhibition, % at 10 µM; 190,000 compounds, 2.1% hits; mitochondrial fusion phenotypic screen, WT strain; in the data active = inhibition above about 58%; tested in S. cerevisiae
* marks the source's active call; other numbers are inactive results; x = no result shown. Sampled rows, rich in hits. Any-hit rate of the full collection: about 3.5%.

SMILES | MEKK2mut PB1 HTS | MEKK3 PB1 HTS | MEKK2wt PB1 HTS | ABCG2 inh | ABCB1 block | WT yeast gro inh
C=C(C=O)CC1CC(O)[C@]2(C)OC3CC4OC5C[C@]6(C)O[C@]7(C)CCC8OC9C[C@]%10(C)OC%11C(C)=CC(=O)OC%11CC%10OC9C[C@@H](C)C8OC7CC6O[C@]5(C)CC5OC5C4OC3CC2O1 (stereo partly specified) | 6 | 103 | 105 | 1 | 2 | 82*
COc1cccc(CNCCc2c[nH]c3ccccc23)c1 | 5 | 105 | 110 | x | x | x
Cc1cccc(-n2c(O)c(C)c(=O)[nH]c2=S)c1 | 4 | 102 | 102 | -1 | 0 | -12
CNC(C(=O)c1ccccc1)C(OC)c1cccc([N+](=O)[O-])c1 (stereo unspecified) | 3 | 102 | 100 | x | x | x
CNC(C(=O)c1ccccc1)C(OC)c1ccccc1 (stereo unspecified) | 7 | 107 | 105 | 1 | 1 | 80*
Cc1c(C(c2ccc(Br)cc2)c2c(O)c3ccccc3oc2=O)c(=O)n(-c2ccccc2)n1C (stereo unspecified) | 0 | 102 | 99 | -2 | 1 | 18
CCCCCCn1c(N)c(C(=O)NCCN2CCOCC2)c2nc3ccccc3nc21 | 3 | 98 | 108 | 5 | 2 | 86*
CCOc1cc(CNCCc2c[nH]c3ccccc23)cc(Cl)c1OCC | 3 | 98 | 108 | -2 | 0 | 86*
[N-]=[N+]=NCCN1CCC(O)CCC1=O (stereo unspecified) | -1 | 105 | 106 | x | x | x
N[C@@H](Cc1c[nH]c2ccccc12)c1nnc(SCc2ccc(Cl)cc2)o1 | -1 | 100 | 101 | 0 | 0 | 62*
CCOP(=O)(OCC)C(NC(=O)c1ccccc1)=C(Cl)Cl | -1 | 102 | 105 | 1 | 0 | 6
CCCCCn1c(N)c(C(=O)NCCN2CCOCC2)c2nc3ccccc3nc21 | 5 | 101 | 104 | 8 | 1 | 11
C=C(CO)CC1CC(O)[C@]2(C)OC3CC4OC5C[C@]6(C)O[C@]7(C)CCC8OC9C[C@]%10(C)OC%11C(C)=CC(=O)OC%11CC%10OC9C[C@@H](C)C8OC7CC6O[C@]5(C)C/C=C\C4OC3CC2O1 (stereo partly specified) | 4 | 105 | 100 | 3 | 11 | 11
CCOc1cc2c(cc1OCC)-n1cccc1C(c1cc(OC)ccc1F)NC2 (stereo unspecified) | 7 | 105 | 111 | x | x | x
Cc1oc(-c2ccc(F)cc2F)nc1CN1C[C@@H]2C[C@@H](C1)c1cccc(=O)n1C2 | 1 | 100 | 100 | 1 | 0 | 1
CCOC(=O)C1=C(NC(=S)NC(=O)c2ccccc2)c2ccccc2CC12CCCC2 | -6 | 93 | 94 | -1 | 0 | 73*
CCn1nc(/C=C/c2ccccc2)nc2c(=O)n(C)c(=O)nc1-2 | -14 | 95 | 85 | 0 | 0 | 90*
COc1cccc(NP(=O)(Oc2ccc(Cl)cc2)Oc2ccc(Cl)cc2)c1 | -4 | 93 | 97 | 2 | 0 | 63*
CC1CCCCC1NC(=O)CNC(=S)N1CC2CC(C1)c1cccc(=O)n1C2 (stereo unspecified) | -4 | 100 | 99 | x | x | x
Cc1c(C(c2ccc(Cl)cc2Cl)c2c(O)c3ccccc3oc2=O)c(=O)n(-c2ccccc2)n1C (stereo unspecified) | -4 | 99 | 98 | -5 | 1 | 75*
Cc1nn(Cc2c(Cl)cccc2Cl)c(Cl)c1C(=O)O | 4 | 102 | -4.0* | 3 | 1 | 1
CCOC(=O)c1c(NC(NC(=O)CF)C(Cl)(Cl)Cl)sc2c1CCCC2 (stereo unspecified) | 21 | 105 | 98 | 10 | 2 | 69*
O=C(c1ccc(F)cc1)N1CCC2(CC1)OCCO2 | 5 | 105 | 110 | x | x | x
O=c1[nH]c(=S)n(CCC2=CCCCC2)c(O)c1C=NC1CCN(Cc2ccccc2)CC1 | 21 | 104 | 131 | 18 | -1 | 78*

Screening data deposited in PubChem BioAssay by several laboratories.
